# Results as given in ChEMBL document CHEMBL1121729, “N*-N*-S* tridentate ligand system as potential antitumor agents” (1981).
# Experiments:
# [1] = tested on: L1210; assay: Growth inhibition of cultured L-1210 cells after 48-h exposure to compound at 1.6 x 10E-8 M/mL in trail 1; format: functional; conditions: Mus musculus, L1210, 48 h
# [2] = tested on: L1210; assay: Growth inhibition of cultured L-1210 cells after 48-h exposure to compound at 1.6 x 10E-8 M/mL in trail 2; format: functional; conditions: Mus musculus, L1210, 48 h
# [3] = tested on: L1210; assay: Growth inhibition of cultured L-1210 cells after 48-h exposure to compound at 4 x 10E-9 M/mL in trail 1; format: functional; conditions: Mus musculus, L1210, 48 h
# [4] = tested on: P388; assay: Antitumor activity against P-388 lymphocytic leukemia implanted CDF1 mice to that of control when 100 mg/kg compound administered; format: functional, Mus musculus
# Summary of the method: (§1)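 CDF1 mice given 10^6 P-388 lymphocytic leukemia cells ip on day 0; drug given ip as a suspension in klucel or in saline plus Tween 80 on days 1, 5 and 9, starting 24 h after tumor transplantation; six mice per group. Read-outs are treated/control (T/C, %) and body weight change in g as treated/control.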
# [5] = tested on: P388; assay: Antitumor activity against P-388 lymphocytic leukemia implanted CDF1 mice to that of control when 200 mg/kg compound administered; format: functional, Mus musculus; summary of the method: as §1
# [6] = tested on: P388; assay: Antitumor activity against P-388 lymphocytic leukemia implanted CDF1 mice to that of control when 400 mg/kg compound administered; format: functional, Mus musculus; summary of the method: as §1
# [7] = tested on: P388; assay: Change in body weight of P-388 lymphocytic leukemia implanted CDF1 mice to that of control when 200 mg/kg compound administered; T/C=1.5/0.5; format: functional, Mus musculus; summary of the method: as §1
# [8] = tested on: P388; assay: Change in body weight of P-388 lymphocytic leukemia implanted CDF1 mice to that of control when 400 mg/kg compound administered; T/C= -0.8/5; format: functional, Mus musculus; summary of the method: as §1
# [9] = tested on: Sarcoma-180; assay: Growth inhibition of cultured Sarcoma 180 cells after 48-h exposure to compound at 1.6 x 10E-8 M/mL in trail 1; format: functional; conditions: Mus musculus, Sarcoma-180, 48 h
# [10] = tested on: Sarcoma-180; assay: Growth inhibition of cultured Sarcoma 180 cells after 48-h exposure to compound at 1.6 x 10E-8 M/mL in trail 2; format: functional; conditions: Mus musculus, Sarcoma-180, 48 h
# [11] = tested on: Sarcoma-180; assay: Growth inhibition of cultured Sarcoma cells after 48-h exposure to compound at 4 x 10E-9 M/mL in trail 1; format: functional; conditions: Mus musculus, Sarcoma-180, 48 h
# [12] = tested on: Sarcoma-180; assay: Growth inhibition of cultured Sarcoma cells after 48-h exposure to compound at 4 x 10E-9 M/mL in trail 2; format: functional; conditions: Mus musculus, Sarcoma-180, 48 h
# [13] = tested on: L1210; assay: Growth inhibition of cultured L-1210 cells after 48-h exposure to compound at 4 x 10E-9 M/mL in trail 2; format: functional; conditions: Mus musculus, L1210, 48 h
# [14] = tested on: P388; assay: Change in body weight of P-388 lymphocytic leukemia implanted CDF1 mice to that of control when 100 mg/kg compound administered; T/C=1.5/0.5; format: functional, Mus musculus; summary of the method: as §1
# [15] = tested on: P388; assay: Change in body weight of P-388 lymphocytic leukemia implanted CDF1 mice to that of control when 200 mg/kg compound administered; T/C= 1.1/5; format: functional, Mus musculus; summary of the method: as §1
# [16] = tested on: P388; assay: Change in body weight of P-388 lymphocytic leukemia implanted CDF1 mice to that of control when 400 mg/kg compound administered; T/C= -2.5/5; format: functional, Mus musculus; summary of the method: as §1
# [17] = tested on: P388; assay: Change in body weight of P-388 lymphocytic leukemia implanted CDF1 mice to that of control when 100 mg/kg compound administered; T/C= 1.5/5; format: functional, Mus musculus; summary of the method: as §1
# [18] = tested on: P388; assay: Antitumor activity against P-388 lymphocytic leukemia implanted CDF1 mice to that of control when 400 mg/kg compound administered; toxic; format: functional, organism-based; design: dose 400 mg/kg; conditions: Mus musculus; summary of the method: as §1
# [19] = tested on: P388; assay: Change in body weight of P-388 lymphocytic leukemia implanted CDF1 mice to that of control when 200 mg/kg compound administered; T/C= 1/1.3; format: functional, Mus musculus; summary of the method: as §1
# [20] = tested on: P388; assay: Change in body weight of P-388 lymphocytic leukemia implanted CDF1 mice to that of control when 100 mg/kg compound administered; T/C= -0.2/1.3; format: functional, Mus musculus; summary of the method: as §1
# [21] = tested on: P388; assay: Change in body weight of P-388 lymphocytic leukemia implanted CDF1 mice to that of control when 200 mg/kg compound administered; T/C= 2.1/1.3; format: functional, Mus musculus; summary of the method: as §1
# [22] = tested on: P388; assay: Change in body weight of P-388 lymphocytic leukemia implanted CDF1 mice to that of control when 400 mg/kg compound administered; T/C= 0.8/1.3; format: functional, Mus musculus; summary of the method: as §1
# [23] = tested on: P388; assay: Change in body weight of P-388 lymphocytic leukemia implanted CDF1 mice to that of control when 100 mg/kg compound administered; T/C= 3.3/1.3; format: functional, Mus musculus; summary of the method: as §1
structure (smiles),measurement,setting,value
NC(=S)c1cccc(-c2ccccn2)n1,inhibition at 0.016 µM,[1],95%
same,inhibition at 0.016 µM,[2],93%
same,inhibition at 0.004 µM,[3],51%
same,T/C,[4],112%
same,T/C,[5],125%
same,T/C,[6],143%
same,Change in weight,[7],1.5
same,Change in weight,[8],-0.8
same,inhibition at 0.016 µM,[9],85%
same,inhibition at 0.016 µM,[10],60%
same,inhibition at 0.004 µM,[11],35%
same,inhibition at 0.004 µM,[12],10%
same,inhibition at 0.004 µM,[13],32%
same,Change in weight,[14],1.5
NC(=S)c1ccc2ccc3cccnc3c2n1,T/C,[4],100%
same,T/C,[5],106%
same,T/C,[6],112%
same,Change in weight,[15],1.1
same,Change in weight,[16],-2.5
same,Change in weight,[17],1.5
C/N=C(/S)c1cccc(-c2ccccn2)n1,T/C,[4],91%
same,T/C,[5],83%
same,T/C,[18],Toxic
same,Change in weight,[19],1
same,Change in weight,[20],-0.2
CN(C)C(=S)c1cccc(-c2ccccn2)n1,T/C,[4],95%
same,T/C,[5],95%
same,T/C,[6],91%
same,Change in weight,[21],2.1
same,Change in weight,[22],0.8
same,Change in weight,[23],3.3
